# STAT3 activator = increases IL-6 driven STAT3 reporter signal | U3A cells, IL-6 STAT3-luciferase reporter, luminescence; 100% = signal with IL-6 EC80 alone | activation (% of control), % at 5.6 µM | hit rate 0.91% among 190,000 | AID 871;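 active = activation above the screen-wide mean of compound activation plus 3 SD, cut at about 130% in these data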;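 also: 0% = background luminescence of wells with medium and substrate only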
#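 Test system: Human STAT1-deficient U3A cells with stable STAT3-luciferase reporter | Also added: Interleukin-6, 33 ng/mL | Timing: Compound pre-incubation 1 h before IL-6, then 6 h stimulation at 37 °C | Technique: Luciferase reporter luminescence | Read-out: Percent of IL-6-only median luminescence | Benchmarks: IL-6-only wells as 100% reference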
# STAT3 inh = inhibitors of IL-6 induced STAT3 signaling; U3A cells, IL-6 STAT3-luciferase reporter, luminescence; host cell line lacks STAT1; hit rate 0.89% among 190,000; inhibition, % at 5.5 µM;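 active = inhibition above the mean inhibition across all screened compounds plus 3 SD, cut at about 44% in these data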;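 also: 0% = DMSO only wells and 100% = 100 µM nifuroxazide control wells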
# STAT1 act = activators of IFN-gamma induced STAT1 signaling | NIH 3T3 STAT1-luciferase reporter, luminescence; 100% = IFN-gamma alone, no compound | activation (% of control), % at 5.5 µM | hit rate 2.6% among 200,000 | AID 932;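 active = activation above the screen-wide mean activation plus 3 SD, cut at about 130% in these data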;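 also: raw ratio to IFN-gamma control signal so 100% means no change and 0% no light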
# Cl transport mod = KCC2 (human) Cl- transport modulation; Q9H2X9; KCC2 cells, thallium flux FluoZin-2 fluorescence; B-score of Tl+ flux slope (higher = more flux/activation; lower = inhibition) at 10 µM; hit rate 2.2% among 190,000;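 active = thallium flux slope and its plate-corrected score both differing from the plate sample mean at a set confidence after two filtering rounds, in either direction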;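 also: slope of fluorescence scaled to starting intensity during 10 to 20 s after thallium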
# HSV augment = increases HSV replication in cells; HSV replication augmentation in cells, fold increase; maximum fold increase; hit rate 0.005% among 220,000; AID 1956; in the data active = maximum fold increase above about 1.5; tested in PC3 cells
# STAT1 blocker = STAT1 signaling inhibition. NIH 3T3 STAT1-luciferase reporter, IFN-gamma, luminescence. inhibition, % at 5.5 µM. hit rate 0.35% among 200,000. AID 920;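 active = inhibition above a set limit, the mean inhibition across all tested compounds plus 3 SD, cut at about 34% in these data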;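 also: 0% = IFN-gamma with DMSO and 100% = IFN-gamma with 300 µM nifuroxazide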
# STAT1 activ conf = confirmation of STAT1 signaling activators; hit rate 97% among 1,200; NIH 3T3 STAT1-luciferase reporter, IFN-gamma potentiation, luminescence; 100% = IFN-gamma EC80 alone, no compound; AID 1262; activation (% of control), % at 5.7 µM; shares compounds with STAT1 act;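 active = activation above a set limit carried over from the earlier primary STAT1 screen, cut at about 140% in these data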;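 also: simple ratio to median IFN-gamma plus DMSO wells so 0% means no light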
# NFkB act STAT1ct = counter-screen for STAT1 activators: NF-kappaB activation | shares compounds with STAT1 act | HEK293T NF-kB luciferase reporter, TNF-alpha stimulated, luminescence; 100% = TNF-alpha with vehicle only | activation (% of control), % at 5.7 µM | hit rate 43% among 1,200;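 active = activation above the mean of solvent-only control wells plus 3 SD, set per campaign, cut at about 130% in these data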;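 also: TNF-alpha given at a submaximal dose yielding about 80% of full reporter signal; values are well signal over median control so 100% means no change and 0% no light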
# STAT3 act 2 = human STAT3 activation in STAT1 activator counter-screen; U3A cells STAT3-luciferase reporter, IL-6, luminescence; cells lack STAT1; 100 = IL-6 alone, no compound effect; hit rate 46% among 1,200; activation (% of control), % at 5.7 µM; shares compounds with STAT1 act;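 active = activation above the solvent-only control well mean plus 3 SD, set per plate batch, cut at about 110% in these data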;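 also: 0% = no luminescence and 100% = median IL-6 plus DMSO wells; higher means more STAT3 reporter activation so hits are non-selective activators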
# * marks the source's active call; other numbers are inactive results; i = inactive; . = no result given. Only some compounds are listed: those with a hit (about 5.5% of all), similar ones and a draw of the others.
SMILES,STAT3 activator,STAT3 inh,STAT1 act,Cl transport mod,HSV augment,STAT1 blocker,STAT1 activ conf,NFkB act STAT1ct,STAT3 act 2
COc1cccc(C(=O)Nc2ccc(C3CC3(Cl)Cl)cc2)c1 (stereo unspecified),89,16,152*,-0.044,i,-60,193*,143*,104
CCOC(=O)c1c(C)[nH]c(C)c1C(=O)COC(=O)c1ccc(OC)c(OC)c1,96,9,91,-0.57,i,10,.,.,.
COCCn1c(C)cc(C(=O)CSc2nc3ccccc3o2)c1C,74,33,158*,.,i,-63,215*,121,107
CC(=O)Nc1sc2c(c1-c1nc3ccccc3s1)CCN(C(C)C)C2,.,.,285*,0.44,.,-206,202*,191*,202*
COC(=O)c1ccc(COC(=O)CCc2nc(-c3ccccc3)c(-c3ccccc3)o2)cc1,98,8,97,2.9,i,3,.,.,.
COc1ccc(/C=C(\C#N)C(=O)NCC2CCCO2)cc1OC (stereo unspecified),99,9,110,.,i,-12,.,.,.
Cc1ccc(/C=C/C(=O)O)cc1S(=O)(=O)N1CCCCC1,.,.,.,0.0063,i,.,.,.,.
Cc1ccc2sc(N(CCCN(C)C)C(=O)c3ccc(Br)s3)nc2c1C,98,6,99,0.41,i,1,.,.,.
O=C(Cc1c[nH]c2ccccc12)Nc1nccs1,120,-20,99,0.14,i,1,.,.,.
CCCn1c(NCc2c[nH]c3ccccc23)nc2ccccc21,97,1,94,-0.97,i,6,.,.,.
Cc1ccc(C(=O)CSc2nsc(C)c2C#N)cc1,107,-6,109,.,i,-10,.,.,.
CC(=O)C1=C(NC(=O)c2ccc(F)cc2)CC2C1C2(C)C (stereo unspecified),91,15,94,1.2,i,6,.,.,.
CCOC(=O)CSc1nc2cc(C)ccc2cc1C#N,108,-7,153*,.,i,-58,213*,139*,110
CCC(C)(C)NC(=O)Cn1c(-c2ccc(C)cc2)noc1=O,.,.,.,1.1,i,.,.,.,.
Cn1cnnc1SCC(=O)c1cc2ccccc2o1,101,4,99,0.8,i,2,.,.,.
CCOC(=O)CSc1nc2cc(OC)ccc2cc1C#N,104,-2,168*,.,i,-75,259*,145*,112*
O=C(Nc1ccc(N2CCCC2)cc1)c1ccc(Br)o1,87,19,166*,.,i,-72,217*,134*,103
